Measurements reported in ChEMBL document CHEMBL5058577, “EUbOPEN Chemogenomics Library 2 (Multiplex)” (2022).

Tested on: HEK-293T
Assay: Multiplex assay against HEK293T
Format: toxicity, cell-based
Conditions: human
Outline: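 Hoechst33342, BioTracker Green Microtubule Cytoskeleton Dye, MitoTracker Red and Annexin V Alexa Fluor 680 were added to live cells at seeding, and imaging on a CQ1 microscope at 37°C and 5% CO2 followed compound addition. Gating by CellPathfinder machine learning separated cells into Hoechst high-intensity objects or normal cells, then normal cells into healthy, pyknosed or fragmented nuclei, then pyknosed cells into mitotic or apoptotic. Per cents of healthy-nucleus cells are reported for the tubulin, mitochondrial-mass and membrane-permeability phenotypes.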

[1] = 12 h, 1 µM, compound concentration 1 uM, replicate 1
[2] = 12 h, 1 µM, compound concentration 1 uM, replicate 2
[3] = 12 h, 10 µM, compound concentration 10 uM, replicate 1
[4] = 12 h, 10 µM, compound concentration 10 uM, replicate 2
[5] = 24 h, 1 µM, compound concentration 1 uM, replicate 1
[6] = 24 h, 1 µM, compound concentration 1 uM, replicate 2
[7] = 24 h, 10 µM, compound concentration 10 uM, replicate 1
[8] = 24 h, 10 µM, compound concentration 10 uM, replicate 2
[9] = 48 h, 1 µM, compound concentration 1 uM, replicate 1
[10] = 48 h, 1 µM, compound concentration 1 uM, replicate 2
[11] = 48 h, 10 µM, compound concentration 10 uM, replicate 1
[12] = 48 h, 10 µM, compound concentration 10 uM, replicate 2

Cc1c(CC(=O)O)c2cccnc2n1Cc1ccc(S(C)(=O)=O)cc1C(F)(F)F [FEVIPIPRANT]
Population Apoptotic (%) [1]: 27% | Population Fragmented Nuclei (%) [1]: 6% | Population Healthy Nuclei (%) [1]: 83% | Population Hoechst High Intensity Objects (%) [1]: 5% | Population Membrane Permeable-Phenotype (%) [1]: 0% | Population Mitochondria Different-Phenotype (%) [1]: 32% | Population Mitotic Cells (%) [1]: 72% | Population Normal (%) [1]: 94% | Population Pyknosed Nuclei (%) [1]: 9% | Population Tubulin-Different-Phenotype (%) [1]: 22% | Total Cell Count [1]: 471 | Population Apoptotic (%) [2]: 41% | Population Fragmented Nuclei (%) [2]: 7% | Population Healthy Nuclei (%) [2]: 79% | Population Hoechst High Intensity Objects (%) [2]: 7% | Population Mitochondria Different-Phenotype (%) [2]: 52% | Population Mitotic Cells (%) [2]: 58% | Population Normal (%) [2]: 92% | Population Pyknosed Nuclei (%) [2]: 12% | Population Tubulin-Different-Phenotype (%) [2]: 16% | Total Cell Count [2]: 370 | Population Apoptotic (%) [3]: 33% | Population Fragmented Nuclei (%) [3]: 5% | Population Healthy Nuclei (%) [3]: 80% | Population Hoechst High Intensity Objects (%) [3]: 6% | Population Membrane Permeable-Phenotype (%) [3]: 0% | Population Mitochondria Different-Phenotype (%) [3]: 46% | Population Mitotic Cells (%) [3]: 66% | Population Normal (%) [3]: 93% | Population Pyknosed Nuclei (%) [3]: 13% | Population Tubulin-Different-Phenotype (%) [3]: 29% | Total Cell Count [3]: 417 | Population Apoptotic (%) [4]: 52% | Population Fragmented Nuclei (%) [4]: 11% | Population Healthy Nuclei (%) [4]: 75% | Population Hoechst High Intensity Objects (%) [4]: 10% | Population Mitochondria Different-Phenotype (%) [4]: 66% | Population Mitotic Cells (%) [4]: 47% | Population Normal (%) [4]: 89% | Population Pyknosed Nuclei (%) [4]: 12% | Population Tubulin-Different-Phenotype (%) [4]: 32% | Total Cell Count [4]: 303 | Population Apoptotic (%) [5]: 22% | Population Fragmented Nuclei (%) [5]: 8% | Population Healthy Nuclei (%) [5]: 81% | Population Hoechst High Intensity Objects (%) [5]: 3% | Population Membrane Permeable-Phenotype (%) [5]: 1% | Population Mitochondria Different-Phenotype (%) [5]: 18% | Population Mitotic Cells (%) [5]: 77% | Population Normal (%) [5]: 96% | Population Pyknosed Nuclei (%) [5]: 10% | Population Tubulin-Different-Phenotype (%) [5]: 18% | Total Cell Count [5]: 637 | Population Apoptotic (%) [6]: 43% | Population Fragmented Nuclei (%) [6]: 7% | Population Healthy Nuclei (%) [6]: 82% | Population Hoechst High Intensity Objects (%) [6]: 4% | Population Membrane Permeable-Phenotype (%) [6]: 0% | Population Mitochondria Different-Phenotype (%) [6]: 37% | Population Mitotic Cells (%) [6]: 56% | Population Normal (%) [6]: 95% | Population Tubulin-Different-Phenotype (%) [6]: 14% | Total Cell Count [6]: 457 | Population Apoptotic (%) [7]: 33% | Population Fragmented Nuclei (%) [7]: 8% | Population Healthy Nuclei (%) [7]: 80% | Population Hoechst High Intensity Objects (%) [7]: 5% | Population Membrane Permeable-Phenotype (%) [7]: 0% | Population Mitochondria Different-Phenotype (%) [7]: 31% | Population Mitotic Cells (%) [7]: 66% | Population Normal (%) [7]: 94% | Population Pyknosed Nuclei (%) [7]: 10% | Population Tubulin-Different-Phenotype (%) [7]: 20% | Total Cell Count [7]: 499 | Population Apoptotic (%) [8]: 50% | Population Fragmented Nuclei (%) [8]: 9% | Population Healthy Nuclei (%) [8]: 81% | Population Hoechst High Intensity Objects (%) [8]: 11% | Population Mitochondria Different-Phenotype (%) [8]: 44% | Population Mitotic Cells (%) [8]: 50% | Population Normal (%) [8]: 88% | Population Pyknosed Nuclei (%) [8]: 8% | Total Cell Count [8]: 334 | Population Apoptotic (%) [9]: 16% | Population Fragmented Nuclei (%) [9]: 13% | Population Healthy Nuclei (%) [9]: 79% | Population Hoechst High Intensity Objects (%) [9]: 1% | Population Membrane Permeable-Phenotype (%) [9]: 2% | Population Mitochondria Different-Phenotype (%) [9]: 12% | Population Mitotic Cells (%) [9]: 83% | Population Normal (%) [9]: 98% | Population Pyknosed Nuclei (%) [9]: 7% | Population Tubulin-Different-Phenotype (%) [9]: 12% | Total Cell Count [9]: 1065 | Population Apoptotic (%) [10]: 20% | Population Fragmented Nuclei (%) [10]: 11% | Population Healthy Nuclei (%) [10]: 82% | Population Hoechst High Intensity Objects (%) [10]: 2% | Population Membrane Permeable-Phenotype (%) [10]: 0% | Population Mitochondria Different-Phenotype (%) [10]: 16% | Population Mitotic Cells (%) [10]: 79% | Population Normal (%) [10]: 97% | Population Pyknosed Nuclei (%) [10]: 6% | Population Tubulin-Different-Phenotype (%) [10]: 10% | Total Cell Count [10]: 713 | Population Apoptotic (%) [11]: 29% | Population Fragmented Nuclei (%) [11]: 14% | Population Healthy Nuclei (%) [11]: 78% | Population Hoechst High Intensity Objects (%) [11]: 4% | Population Membrane Permeable-Phenotype (%) [11]: 0% | Population Mitochondria Different-Phenotype (%) [11]: 24% | Population Mitotic Cells (%) [11]: 70% | Population Normal (%) [11]: 95% | Population Pyknosed Nuclei (%) [11]: 7% | Population Tubulin-Different-Phenotype (%) [11]: 14% | Total Cell Count [11]: 794 | Population Apoptotic (%) [12]: 45% | Population Healthy Nuclei (%) [12]: 77% | Population Hoechst High Intensity Objects (%) [12]: 7% | Population Membrane Permeable-Phenotype (%) [12]: 1% | Population Mitochondria Different-Phenotype (%) [12]: 22% | Population Mitotic Cells (%) [12]: 55% | Population Normal (%) [12]: 92% | Population Pyknosed Nuclei (%) [12]: 8% | Population Tubulin-Different-Phenotype (%) [12]: 17% | Total Cell Count [12]: 491
